IEC-6 tox – IEC-6 cytotoxicity, counter-screen for KLF5 inhibitors | luminescence viability | inhibition, % at 5 µM | 290,000 compounds, 0.78% hits | AID 1825;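 note: 0% = plate median of test compound wells and 100% = cytotoxic reference compound wells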
Ba/F3 V617F tox – lowers viability of Ba/F3 cells expressing EpoR and JAK2V617F | AID 1446 | inhibition, % at 5.6 µM | ATP luminescence | 220,000 compounds, 1.1% hits;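 active = inhibition above the campaign mean plus 3 SD over all tested compounds, cut at about 24% in these data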;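 note: cytokine-independent growth of Ba/F3 cells driven by EpoR plus mutant JAK2; 0% = DMSO-treated cells and 100% = JAK inhibitor I control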
MT stabilizer – stabilizes microtubules in HeLa cells. HeLa tubulin immunostaining HCS, 24 h; share of cells brighter than vehicle mean+2SD. % tubulin-high responders, % at 10 µM. 200,000 compounds, 0.83% hits. AID 2205;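 active = plate Z-score above 3 for both tubulin-high and condensed-nucleus cell shares, with cell loss under 80%, at 10 µM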;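 note: anti alpha tubulin signal scored within the nucleus-defined area of each cell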
bCat nuc transl – alters nuclear translocation of beta-catenin in HeLa cells; immunofluorescence imaging; nuclear translocation activity, % at 5 µM; 190,000 compounds, 0.3% hits; AID 1665;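 active = nuclear translocation activity above 50% at 5 µM, with a well cell count of 50 or more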;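 note: per-cell ratio of nuclear to cytoplasmic median beta-catenin stain intensity; plate controls were DMSO negative control for no effect and GSK-3 inhibitor IX positive control for full effect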
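Technique: fluorescence imaging of beta-catenin antibody stain plus DAPI / Material: human HeLa cell line / Incubation: compound treatment 24 h, 37°C, 5% CO2 / Read-out basis: % activation of per-cell nuclear versus cytoplasmic median beta-catenin signal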
APP transl inh – APP translation inhibition; inhibition, % at 2 µM; SH-SY5Y APP 5'UTR-luciferase reporter, luminescence; 190,000 compounds, 0.82% hits;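 active = inhibition above a set limit, derived from the sample mean plus 3 SD, cut at about 45% in these data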
BaF3 parental – counter-screen for JAK2V617F inhibitors: parental Ba/F3 viability inhibitors | CellTiter-Glo ATP luminescence | inhibition, % at 5.6 µM | 220,000 compounds, 1.1% hits;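 active = inhibition above a per-campaign cutoff, the mean inhibition of all tested compounds plus 3 SD, cut at about 27% in these data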;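 note: 0% = DMSO wells and 100% = JAK Inhibitor I control wells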
IEC-6 cytotox cf – confirmation of cytotoxic compounds in rat IEC-6 intestinal epithelial cells. shares compounds with IEC-6 tox. IEC-6 rat intestinal epithelial viability, luminescence. inhibition, % at 5 µM. 1,900 compounds, 63% hits. AID 1907;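 note: 0% = vehicle and 100% = reference cytotoxic drug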
An asterisk follows results filed as active. Hits are enriched below; roughly 2.2% of the tested compounds scored in any of these assays. Cut-off read from the data, not from the text of the source, unless noted: active = inhibition above about 22%; inactive = the rest.

For CCCCC(=O)NC(c1ccccc1OC)c1ccc2cccnc2c1O (centres undefined) the results were IEC-6 tox 24.0*, Ba/F3 V617F tox 47.0*, bCat nuc transl 0.4, BaF3 parental 38.1* and IEC-6 cytotox cf 57.5*.
Screening CCSc1nnc(NC(=O)c2cnccn2)s1 returned bCat nuc transl -5.3.
Cc1cc(NS(=O)(=O)c2ccc(NC(=O)CSc3nc4ncc(Br)cc4[nH]3)cc2)nc(C)n1 was read as IEC-6 tox 7.6, Ba/F3 V617F tox -1.7, bCat nuc transl 1.5 and BaF3 parental -1.9.
`CCN(CC)CCCNC1=C(Cl)C(=O)c2ccccc2C1=O` gave IEC-6 tox 88.1*, Ba/F3 V617F tox 5.1, MT stabilizer 43.2*, bCat nuc transl 1.0, APP transl inh 5.5, BaF3 parental -0.8 and IEC-6 cytotox cf 77.0*.
Screening CCN1CCN(Cc2ccc(NC(=O)c3ccc(C)c(NC(=O)C(=O)c4c[nH]c5ccccc45)c3)cc2C(F)(F)F)CC1 returned IEC-6 tox 54.8*, bCat nuc transl 19.1 and IEC-6 cytotox cf -0.5.
`COc1ccc(S(=O)Cc2ccc(C(=O)N3CCN(c4cccc(C)c4C)CC3)o2)cc1` (centres undefined) gave IEC-6 tox 31.9* and IEC-6 cytotox cf 37.4*.
`Nc1c(Cl)ncnc1NCc1cccnc1` gave IEC-6 tox -1.5.
Screening C=CCn1c(SCC(=O)c2cccs2)nc2sc(C)cc2c1=O returned IEC-6 tox 65.9*, Ba/F3 V617F tox -3.8, MT stabilizer 1.9, bCat nuc transl -1.5, APP transl inh 1.5, BaF3 parental -0.6 and IEC-6 cytotox cf 44.4*.
Screening NC1=C(Br)C(=O)c2ccccc2C1=O returned IEC-6 tox 29.2*, Ba/F3 V617F tox 4.5, bCat nuc transl 1.1, BaF3 parental -0.9 and IEC-6 cytotox cf 12.2.
Screening CCOc1ccc(-c2cc(C(=O)N/N=C(\C)c3cccnc3)c3ccccc3n2)cc1 returned IEC-6 tox 36.2* and IEC-6 cytotox cf 10.7.
For CCCCC(=O)NC(c1ccc(Cl)cc1)c1ccc2cccnc2c1O (centres undefined) the results were IEC-6 tox 57.3* and IEC-6 cytotox cf 68.5*.
For Cc1ccc(OCCCC(=O)NC2CCCCC2)cc1 the results were IEC-6 tox -1.4.
For Cc1cc(C(=O)NC2CCCc3c2cnn3-c2ccc(C)c(C)c2)n(C)n1 (centres undefined) the results were IEC-6 tox 37.9* and IEC-6 cytotox cf 26.7*.
Screening Cc1cc(Cl)ccc1OCC(=O)N(Cc1cccs1)C1CCS(=O)(=O)C1 (centres undefined) returned IEC-6 tox -3.2.
`CCCN(CCC)CCCNC(=O)c1cc2c(=O)n(CC)c3ccccc3c2s1` gave IEC-6 tox 22.0* and IEC-6 cytotox cf 19.1.
Screening CCOC(=O)c1c(CSC(=N)N)n(C)c2cc(Br)c(OC(C)=O)cc12 returned IEC-6 tox 24.4*, Ba/F3 V617F tox -0.7, bCat nuc transl -1.5, BaF3 parental -4.1 and IEC-6 cytotox cf 11.7.
CS(=O)(=O)c1ncc(Cl)c(C(=O)Nc2ccc(N3CCOCC3)cc2)n1 was read as IEC-6 tox -2.0, Ba/F3 V617F tox 8.5, MT stabilizer 2.4, bCat nuc transl 2.6, APP transl inh 44.3 and BaF3 parental 3.1.
Cn1cc([N+](=O)[O-])c(C(=O)Nc2ccc(C3CCCCC3)cc2)n1 was read as IEC-6 tox 25.3*, Ba/F3 V617F tox 0.2, MT stabilizer 3.6, bCat nuc transl 6.0, APP transl inh -26.6, BaF3 parental 1.9 and IEC-6 cytotox cf 30.4*.
For COc1cc2c(c(OC)c1OC)-c1ccc(OC)c(=O)cc1C(NC(C)=O)CC2 (centres undefined) the results were IEC-6 tox 94.2* and IEC-6 cytotox cf 80.1*.
Screening CC(c1ccccn1)N(C)C(=O)c1ccc2nc(Cc3ccccc3F)oc2c1 (centres undefined) returned IEC-6 tox -4.0.
`Cc1ccc(OCC(=O)NNC(=S)NC(=O)C2CC2)c(C)c1` gave IEC-6 tox 35.8* and IEC-6 cytotox cf 13.5.
Cn1c(COc2ccc([N+](=O)[O-])cc2)nnc1SCC(=O)NCC1CCCO1 (centres undefined) was read as IEC-6 tox 2.7.
